Experimental data taken from ChEMBL document CHEMBL1138477, “8-(4-Methoxyphenyl)pyrazolo[1,5-a]-1,3,5-triazines: selective and centrally active corticotropin-releasing factor receptor-1 (CRF1) antagonists” (J Med Chem, 2009).
Values belong to the compound of their own block, whether it stands above or below them. Activity calls are given as the source filed them.

Columns and labels:
Rattus norvegicus [1] = assay: Ex vivo receptor occupancy of CRF1 receptor in Sprague-Dawley rat brain at 0.3 mg/kg, po by [125I]sauvagine binding and autoradiography relative to control; type: functional
Procedure, shortened: (§1)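 Sprague-Dawley rats dosed po at 0.3, 1, 3, 10, 30 mg/kg in the defensive-withdrawal vehicle and protocol; brains removed, sectioned, frozen at -80 °C, then ex vivo binding gave occupancy relative to vehicle-treated rats; mean ± SEM.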

[2] = Volume of distribution at steady state in female Sprague-Dawley CD rat at 1 mg/kg, iv; type: ADME, organism-based; parameters: dose 1 mg/kg, route intravenous; details: in vivo, read-out: Vdss
Procedure, shortened: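 Female Sprague-Dawley CD rats (n = 3) given a single 1 mg/kg iv bolus (free base) in 20% ethanol/physiological saline (apparent pH 3.4). Jugular vein blood taken into EDTA from predose to 32 h. Plasma assayed by solid-phase extraction and LC/MS with an internal standard (range 5–5000 nM). Noncompartmental analysis; mean ± SD.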

Rattus norvegicus [3] = assay: Hepatic blood flow in iv dosed male Sprague-Dawley CD rat; type: ADME, organism-based, Liver; details: in vivo
Rattus norvegicus [4] = assay: Anxiolytic-like activity in Sprague-Dawley rat assessed as increase in time spent in open arms at 30 mg/kg, po measured after 1 hr by elevated plus maze test; type: functional, organism-based; parameters: dose 30 mg/kg
Procedure, shortened: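 Group-housed male Sprague-Dawley rats (180-300 g) dosed po in 0.25% Methocel 1 h before elevated plus maze; arm entry defined as all four paws in arm; percent time in open arms scored; test doses 1.0, 3.0, 10, 30 mg/kg; positive control at 18 mg/kg; n = 13-15/dose; mean ± SEM, ANOVA then Fisher's LSD.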

Rattus norvegicus [5] = assay: Ex vivo receptor occupancy of CRF1 receptor in Sprague-Dawley rat brain at 30 mg/kg, po by [125I]sauvagine binding and autoradiography relative to control; type: functional; procedure, shortened: as §1
[6] = Elimination half life in female Sprague-Dawley CD rat at 1 mg/kg, iv; type: ADME, organism-based; parameters: dose 1 mg/kg, route intravenous; details: in vivo, read-out: beta t1/2 (converted)
Procedure, shortened: (§2)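 Sprague-Dawley CD rats: 1 mg/kg iv bolus in 20% ethanol/saline (apparent pH 3.4) to 3 males and 3 females; 5 mg/kg po in 0.5% methylcellulose with 1% Tween-80 to 3 males. Jugular blood into EDTA, predose to 32 h. Free base quantified by LC/MS after solid-phase extraction (range 5-5000 nM); noncompartmental analysis; F relative to iv.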

[7] = Clearance in female Sprague-Dawley CD rat at 1 mg/kg, iv; type: ADME, organism-based; parameters: dose 1 mg/kg, route intravenous; details: in vivo; procedure, shortened: as §2
Rattus norvegicus [8] = assay: Anxiolytic-like activity in Sprague-Dawley rat assessed as decrease in latency to exit dark chamber at 3 mg/kg, po measured after 1 hr by defensive withdrawal test relative to control; type: functional; parameters: scale not given: the % may be the effect or the level left
Procedure, shortened: (§3)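 Male Sprague-Dawley rats (180-300 g), individually housed; open field with cylindrical dark chamber; oral dosing in 0.25% Methocel 1 h before a 15 min session scored blind via video; latency to place all four paws in open field recorded, maximum 900 s; test doses 1.0, 3.0, 10, 30 mg/kg; positive control at 10 mg/kg; n = 12/dose; Kruskal-Wallis then Mann-Whitney U.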

[9] = Clearance in male Sprague-Dawley CD rat at 1 mg/kg, iv; type: ADME, organism-based; parameters: dose 1 mg/kg, route intravenous; details: in vivo; procedure, shortened: as §2
Rattus norvegicus [10] = assay: Ex vivo receptor occupancy of CRF1 receptor in Sprague-Dawley rat brain at 10 mg/kg, po by [125I]sauvagine binding and autoradiography relative to control; type: functional; procedure, shortened: as §1
Rattus norvegicus [11] = assay: Ex vivo receptor occupancy of CRF1 receptor in Sprague-Dawley rat brain at 3 mg/kg, po by [125I]sauvagine binding and autoradiography relative to control; type: functional; procedure, shortened: as §1
Rattus norvegicus [12] = assay: Toxicity in Sprague-Dawley rat assessed as total distance traveled at 30 mg/kg, po after 1 hr by open-field locomotor activity test; type: organism-based; parameters: dose 30 mg/kg, route oral; details: in vivo
Procedure, shortened: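 Male Sprague-Dawley rats received a single oral gavage dose of 30 mg/kg (free base weight) in 0.5% methocel–Tween-80 (99:1) or vehicle alone. Behaviour was assessed 1 h postdose, as time on the rotorod in seconds for the rotorod test and total distance travelled in cm for open-field locomotor activity. Values are mean ± SEM, n = 8 per group.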

[13] = Tmax in male Sprague-Dawley CD rat at 5 mg/kg, po; type: ADME, organism-based; parameters: dose 5 mg/kg, route oral; details: in vivo; procedure, shortened: as §2
Rattus norvegicus [14] = assay: Ex vivo receptor occupancy of CRF1 receptor in Sprague-Dawley rat brain at 1 mg/kg, po by [125I]sauvagine binding and autoradiography relative to control; type: functional; procedure, shortened: as §1
Rattus norvegicus [15] = assay: Anxiolytic-like activity in Sprague-Dawley rat assessed as decrease in latency to exit dark chamber at 30 mg/kg, po measured after 1 hr by defensive withdrawal test relative to control; type: functional; parameters: scale not given: the % may be the effect or the level left; procedure, shortened: as §3
[16] = Oral bioavailability in male Sprague-Dawley CD rat at 5 mg/kg relative to 1 mg/kg, iv dose; type: ADME, organism-based; details: in vivo; procedure, shortened: as §2
Rattus norvegicus [17] = assay: Ex vivo receptor occupancy of CRF1 receptor in po dosed Sprague-Dawley rat brain by [125I]sauvagine binding and autoradiography relative to control; type: functional; details: read-out: MED; procedure, shortened: as §1
[18] = Volume of distribution at steady state in Beagle dog at 1 mg/kg, iv; type: ADME, organism-based, Canis lupus familiaris; parameters: dose 1 mg/kg, route intravenous; details: in vivo, read-out: Vdss
Procedure, shortened: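 Male beagle dogs (8.0-11.0 kg) dosed intravenously. Plasma sampled at 0.25, 0.5, 1, 2, 4, 6, 8, 12 and 24 h after dosing. Liquid–liquid extraction in hexane/ether, then LC/MS/MS assay (quantitation limit 1 ng/mL). Concentrations expressed as free base. Parameters obtained by noncompartmental analysis as for rat. Mean ± SD.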

[19] = Clearance in Beagle dog at 1 mg/kg, iv; type: ADME, organism-based, Canis lupus familiaris; parameters: dose 1 mg/kg, route intravenous; details: in vivo
Procedure, shortened: (§4)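 Male beagle dogs (8.0-11.0 kg) dosed iv or po (5 mg/kg oral suspension in 0.5% methylcellulose with 1% Tween-80); plasma sampled 0.25-24 h; liquid-liquid extraction with hexane/ether, LC/MS/MS, quantitation limit 1 ng/mL (2.42 nM); noncompartmental parameters as free base.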

[20] = Elimination half life in Beagle dog at 1 mg/kg, iv; type: ADME, organism-based, Canis lupus familiaris; parameters: dose 1 mg/kg, route intravenous; details: in vivo, read-out: beta t1/2 (converted); procedure, shortened: as §4
[21] = Cmax in Beagle dog at 20 mg/kg, po; type: ADME, organism-based, Canis lupus familiaris; parameters: dose 20 mg/kg, route oral; details: in vivo
[22] = Tmax in Beagle dog at 20 mg/kg, po; type: ADME, organism-based, Canis lupus familiaris; parameters: dose 20 mg/kg, route oral; details: in vivo

Vd [2]: 12.2 L/kg
QH (Rattus norvegicus [3]): 55 mL/min/kg
half-life [6]: 11.9 h
clearance [7]: 14.5 mL/min/kg
clearance [9]: 20 mL/min/kg
Tmax [13]: 0.5 h
bioavailability [16]: 51%
SMILES: COCCN(CCOC)c1nc(C)nc2c(-c3ccc(OC)cc3C)c(C)nn12
Activity (Rattus norvegicus [1]): 12%
Activity (Rattus norvegicus [4]): Active
Activity (Rattus norvegicus [5]): 82%
Activity (Rattus norvegicus [8]): 62%
Activity (Rattus norvegicus [10]): 60%
Activity (Rattus norvegicus [11]): 48%
Activity (Rattus norvegicus [12]): 4986 cm
Activity (Rattus norvegicus [14]): 17%
Activity (Rattus norvegicus [15]): 59%
minimal effective dose (Rattus norvegicus [17]): 3 mg/kg

Vd [18]: 14.8 L/kg
clearance [19]: 10 mL/min/kg
half-life [20]: 33.3 h
Cmax [21]: 1940 nM
Tmax [22]: 4 h
SMILES: CC[C@@H](C)Nc1nc(C)nc2c(-c3c(C)cc(OC)cc3OC)c(C)nn12
